By IC50 is commonly meant the midpoint of a concentration-inhibition curve.

This is an account of results in paper PMC4684772 (ACS chemical biology, 2015).

The test system of assay [1] is LUSQ cell lines (H157, H2170, H520, H596). The assay can be described thus: cell viability. The class given is cell-based. The settings on record: for sensitivity regarding viability: H157 and H520 cells, Fig. S4. Summed up: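 Four LUSQ lines (H157, H2170, H520, H596) were exposed to the test compound for 72 hours and cell viability was measured. IC50 values for inhibition of viability were derived per line.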

For assay [2], the system named is CDK4. The settings on record: cited from earlier work; for IC50: read-out: IC50 for CDK4 inhibition.
Assay [3] has as its target PIK3C3 (Homo sapiens, UniProt Q8NEB9). Put plainly: in vitro kinase assay. The class given is biochemical.
Assay [4] concerns H157 cells. Put plainly: Rb Ser780 phosphorylation immunoblot. The following applies: 1 µM and 5 µM, 4 and 24 hours. The class given is cell-based. In general terms: A western blot detects proteins with antibodies after separation by electrophoresis.
Assay [5] relates to H157 and H520 cells. Put plainly: pSer473 AKT and pGSK3 Western blots. The class given is cell-based. The following applies: 4 hours.
The subject of assay [6] is H157 and H520 cells. The assay can be described thus: LC3 Western blots. The class given is cell-based. The settings on record: 48 hours.
For assay [7], the system named is autophagic vesicles. The assay can be described thus: quantitative analysis of autophagic vesicles by Cyto-ID. The class given is cell-based. The following applies: 3 hour treatment.
In assay [8] the test system is CDK9. Put plainly: in vitro kinase assay. The following applies: in vitro kinase assays. The class given is biochemical.
The test system of assay [9] is PIK3CD. Put plainly: in vitro kinase assay. The class given is biochemical. The following applies: in vitro kinase assays.
The subject of assay [10] is CSNK2α2. Put plainly: in vitro kinase assay. The settings on record: in vitro kinase assays. The class given is biochemical.
Assay [11] has as its system PIK3R4. The assay can be described thus: dose-dependent binding competition with soluble drug. The settings on record: Fig. S3C.
The subject of assay [12] is CDK4/cyclin D1. The assay can be described thus: in vitro kinase assays for CDK4/cyclin D1 activity. The settings on record: in vitro kinase assay CDK4/cyclin D1. The class given is biochemical.
Assay [13] concerns TNK1. Put plainly: in vitro kinase assay. The class given is biochemical. The settings on record: in vitro kinase assays.
The subject of assay [14] is AURKA. Put plainly: in vitro kinase assay. The class given is biochemical. The following applies: in vitro kinase assays.
Assay [15] relates to GAK. The assay can be described thus: dose-dependent binding competition with soluble drug. The settings on record: Fig. S3C.

Entries after “also recorded” stand apart in the source; their conditions may differ.

Chain of PIK3C3 (Q8NEB9 whole entry): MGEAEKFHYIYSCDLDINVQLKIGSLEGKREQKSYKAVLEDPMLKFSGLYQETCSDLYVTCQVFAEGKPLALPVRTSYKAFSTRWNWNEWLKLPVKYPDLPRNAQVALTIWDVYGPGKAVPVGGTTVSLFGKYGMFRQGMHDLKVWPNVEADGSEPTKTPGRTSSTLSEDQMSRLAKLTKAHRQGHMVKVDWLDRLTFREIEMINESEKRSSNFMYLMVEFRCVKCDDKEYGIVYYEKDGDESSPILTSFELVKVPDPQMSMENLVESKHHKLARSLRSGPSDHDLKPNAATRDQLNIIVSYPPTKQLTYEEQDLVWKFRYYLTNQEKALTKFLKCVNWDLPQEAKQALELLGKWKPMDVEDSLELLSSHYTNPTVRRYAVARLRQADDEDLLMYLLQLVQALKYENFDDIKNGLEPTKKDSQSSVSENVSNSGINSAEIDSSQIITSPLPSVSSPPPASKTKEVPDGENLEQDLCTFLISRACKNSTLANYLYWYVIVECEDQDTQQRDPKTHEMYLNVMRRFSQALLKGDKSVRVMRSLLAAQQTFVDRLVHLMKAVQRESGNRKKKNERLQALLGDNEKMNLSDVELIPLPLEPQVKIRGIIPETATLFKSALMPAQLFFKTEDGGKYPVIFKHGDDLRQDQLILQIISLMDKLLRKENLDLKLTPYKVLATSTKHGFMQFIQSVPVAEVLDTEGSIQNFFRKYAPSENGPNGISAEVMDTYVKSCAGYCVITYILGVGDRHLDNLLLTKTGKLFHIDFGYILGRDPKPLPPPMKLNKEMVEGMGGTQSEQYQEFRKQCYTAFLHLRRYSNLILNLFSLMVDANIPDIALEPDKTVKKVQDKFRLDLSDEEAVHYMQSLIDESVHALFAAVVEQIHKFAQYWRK

Consider `CCN1CCN(Cc2ccc(Nc3ncc(F)c(-c4cc(F)c5nc(C)n(C(C)C)c5c4)n3)nc2)CC1` [Abemaciclib, abemaciclib], for which, in assay [1] (LUSQ cell lines, Fig. S1), the “effects on viability compared with palbociclib and ribociclib” value is reported as “stronger effects”. For the same compound, the “fold more potent for CDK4 than palbociclib and ribociclib” value in assay [2] is “about 5 fold”.
For `CC(=O)c1c(C)c2cnc(Nc3ccc(N4CCNCC4)cn3)nc2n(C2CCCC2)c1=O` [palbociclib], the results for the IC50 in assay [3] and in assay [2] were 14800 nM and […], respectively. For the same compound, the “inhibition of Rb phosphorylation at S780” value in assay [4] is given as “effectively inhibited”. Also, the “inhibition of phosphorylation of AKT S473 and its downstream target GSK3β” value in assay [5] is given as “dose-dependently inhibits”. Moreover, the “lipidation of LC3 (LC3-II)” value in assay [6] is “increased”. For the same compound, the “number of autophagic vesicles” value in assay [7] is “increased”. Further, the “validation as target, CDK9” value in assay [8] is reported as “new palbociclib targets”. The “validation as target, PIK3CD” value in [9] is “relatively weak; also recorded: new palbociclib targets”. Also, the “validation as target, CSNK2α2” value in assay [10] was “new palbociclib targets”. For the same compound, in assay [1] (LUSQ cell lines, 72 hours), the “cellular activity compared with ribociclib” value is recorded as “somewhat more active”. In addition, the “interaction with PIK3R4” value in assay [11] was “potent interactions”.
Take `CN(C)C(=O)c1cc2cnc(Nc3ccc(N4CCN(CCCN)CC4)cn3)nc2n1C1CCCC1` [c-ribociclib]: the “CDK4 activity of coupleable analogues” value in assay [12] is reported as “conservation of their CDK4 activity”.
Turning to `CN(C)C(=O)c1cc2cnc(Nc3ccc(N4CCNCC4)cn3)nc2n1C1CCCC1` [ribociclib], the “inhibition of Rb phosphorylation at S780” value in assay [4] is “effectively inhibited”. Further, the “validation as target, CDK9” value in assay [8] is reported as “potent”. For the same compound, in assay [13], the “validation as target, TNK1” value is recorded as “potent”. Further, the “inhibition of AURKA” value in assay [14] is reported as “weakly inhibited”. Further, the “interaction with GAK” value in assay [15] is listed as “potent interactions”. Also, in assay [2], the IC50 was […].
On to `CC[C@H](Nc1ncnc2[nH]cnc12)c1nc2cccc(F)c2c(=O)n1-c1ccccc1` [CAL-101], for which the sensitivity regarding viability entry in [1] is on record as “relative insensitivity”.
For the compound `Nc1cc(C(F)(F)F)c(-c2cc(N3CCOCC3)nc(N3CCOCC3)n2)cn1` [BKM120], the sensitivity regarding viability result in assay [1] is “relative insensitivity”.
